The subject of series [1] is RAW264.7. Briefly: Antiinflammatory activity in mouse RAW264.7 cells assessed as inhibition of LPS-induced nitric oxide production by griess assay. The class given is functional, cell-based. Summed up: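 RAW 264.7 mouse macrophages induced with LPS; NO production measured over five test concentrations to derive IC50; means ± SD, n = 3; dexamethasone positive control.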

For series [2], the system named is RAW264.7. Briefly: Cytotoxicity against mouse RAW264.7 cells at 200 uM measured in presence of LPS by MTT assay. The series is classed as cell-based. Particulars: raw264.7, 200 µM. Put shortly: (§1)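 MTT viability of RAW 264.7 mouse macrophages exposed to compound at 200 μM, with or without 1 μg/mL LPS; reported as cell survival rate (%).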
(Tetrazolium dyes change colour on reduction, which living cells bring about.)

Series [3] deals with RAW264.7. Put plainly: Cytotoxicity against mouse RAW264.7 cells at 200 uM measured in absence of LPS by MTT assay. The series is classed as cell-based. Particulars: raw264.7, 200 µM. Summed up:
as §1

For the compound `C=C1[C@@H]2CC[C@@H]3C[C@@]2(C[C@@H](OC(C)=O)[C@@]2(O)[C@H]1C[C@H](O)C2(C)C)C[C@@]3(C)O`, the IC50 in the series with RAW264.7 [1] was over 40 µM. Moreover, the Activity result with RAW264.7 [2] and in the series on RAW264.7 [3] was “Non-Toxic” throughout.
With `C=C1[C@@H]2[C@@H](OC)[C@H](O)C(C)(C)[C@@]2(O)[C@H](OC(C)=O)C[C@]23C[C@@](C)(O)[C@H](CC[C@@H]12)[C@H]3O`, the IC50 in the series on RAW264.7 [1] was over 40 µM. Moreover, the Activity entry with RAW264.7 [2] and in the series on RAW264.7 [3] was “Non-Toxic” in each case.
In the case of `CO[C@@H]1[C@H]2C(C)=C3CC[C@@H]4[C@@H](O)[C@@]3(C[C@@H](OC(C)=O)[C@]2(O)C(C)(C)[C@H]1O)C[C@@]4(C)O`, the IC50 in the series with RAW264.7 [1] is over 40 µM. The Activity entry with RAW264.7 [2] and in the series on RAW264.7 [3] was “Non-Toxic” throughout.
Regarding `CO[C@H]1[C@H](O)C(C)(C)[C@@]2(O)[C@H](OC(C)=O)C[C@]34C[C@@](C)(O)[C@H](CC[C@H]3[C@@](C)(O)[C@H]12)[C@H]4O[C@H]1[C@H](O)C(C)(C)[C@@]2(O)[C@H](OC(C)=O)C[C@]34C[C@@](C)(O)[C@H](CC[C@H]3[C@@](C)(O)[C@H]12)[C@H]4O`, the IC50 in the series on RAW264.7 [1] is over 40 µM. For the same compound, the Activity entry in the series with RAW264.7 [2] and with RAW264.7 [3] was “Non-Toxic” in each case.
For `C=C1[C@@H]2[C@@H](OC)[C@H](O)C(C)(C)[C@@]2(O)[C@H](O)C[C@]23C[C@@](C)(O)[C@H](CC[C@@H]12)[C@H]3O`, the IC50 in the series with RAW264.7 [1] was over 40 µM. Further, the Activity result with RAW264.7 [2] and in the series on RAW264.7 [3] was “Non-Toxic” throughout.
As for `C=C1C[C@@]23C[C@@H](OC(C)=O)[C@@]4(O)[C@@H]([C@@H](O)[C@H](O)C4(C)C)[C@](C)(O)[C@@H]2CC[C@@H]1[C@H]3O`, the IC50 in the series with RAW264.7 [1] is over 40 µM. Moreover, the Activity entry in the series on RAW264.7 [2] and in the series with RAW264.7 [3] was “Non-Toxic” in each case.
`CO[C@@H]1[C@H]2[C@@H](C)[C@]34CC[C@H]5C(C)=C[C@]3(C[C@@H](OC(C)=O)[C@]2(O4)C(C)(C)[C@H]1O)[C@@H]5O`: the IC50 in the series on RAW264.7 [1] was over 40 µM. Moreover, the Activity entry in the series on RAW264.7 [2] and in the series on RAW264.7 [3] was “Non-Toxic” in each case.
Turning to `CC(=O)O[C@@H]1[C@H]2CC[C@H]3[C@@](C)(O)[C@@H]4[C@@H]5O[C@@H]5C(C)(C)[C@@]4(O)[C@H](O)C[C@@]13C[C@@]2(C)O`, in the series on RAW264.7 [1], the half-inhibitory concentration (IC50) is over 40 µM. Moreover, the Activity result in the series on RAW264.7 [2] and with RAW264.7 [3] was “Non-Toxic” throughout.
In the case of `C=C1[C@@H]2[C@@H](O)[C@H](O)C(C)(C)[C@@]2(O)[C@H](OC(C)=O)C[C@]23C=C(C)[C@H](CC[C@@H]12)[C@H]3O`, the IC50 with RAW264.7 [1] was over 40 µM. Besides, the Activity result in the series on RAW264.7 [2] and with RAW264.7 [3] was “Non-Toxic” throughout.
Regarding `CC(=O)O[C@@H]1C[C@]23C=C(C)[C@H](CC[C@H]2[C@@](C)(O)[C@@H]2[C@@H]4O[C@@H]4C(C)(C)[C@@]12O)[C@H]3O`, the IC50 in the series with RAW264.7 [1] was over 40 µM. Also, the Activity entry in the series with RAW264.7 [2] and in the series with RAW264.7 [3] was “Non-Toxic” each time.
In the case of `CC(=O)O[C@@H]1C[C@]23C[C@@](C)(O)[C@H](CC[C@H]2[C@@](C)(O)[C@@H]2C[C@H](O)C(C)(C)[C@@]12O)[C@H]3O`, the IC50 in the series on RAW264.7 [1] was over 40 µM. Further, the Activity entry in the series on RAW264.7 [2] and with RAW264.7 [3] was “Non-Toxic” throughout.
For `C=C1[C@@H]2CC[C@@H]3C[C@@]2(C[C@@H](O)[C@@]2(O)[C@H]1C[C@H](O)[C@]2(C)CO)C[C@@]3(C)O`, the half-maximal inhibitory concentration (IC50) in the series on RAW264.7 [1] is over 40 µM. For the same compound, the Activity entry in the series with RAW264.7 [2] and with RAW264.7 [3] was “Non-Toxic” in each case.
As to `C=C1[C@@H]2[C@@H](O)[C@H](O)C(C)(C)[C@@]2(O)[C@H](OC(C)=O)C[C@]23C[C@@](C)(O)[C@H](CC[C@@H]12)[C@H]3O`, the IC50 in the series with RAW264.7 [1] was over 40 µM. Besides, the Activity entry with RAW264.7 [2] and in the series on RAW264.7 [3] was “Non-Toxic” each time.

As a reminder, the IC50 is the concentration that gives 50% inhibition.
